{"source": "ChEMBL document CHEMBL1121422", "about": "“2,4-Diamino-5-benzylpyrimidines and analogues as antibacterial agents. 3. C-Benzylation of aminopyridines with phenolic Mannich bases. Synthesis of 1- and 3-deaza analogues of trimethoprim” (J Med Chem, 1980)", "key": {"[1]": {"test": "Dissociation constant (pKa)", "type": "physicochemical", "conditions": "read-out: Dissociation constant"}, "[2]": {"target": "T1, Dihydrofolate reductase (Escherichia coli) (UniProt P0ABQ4)", "T1 sequence (whole entry)": "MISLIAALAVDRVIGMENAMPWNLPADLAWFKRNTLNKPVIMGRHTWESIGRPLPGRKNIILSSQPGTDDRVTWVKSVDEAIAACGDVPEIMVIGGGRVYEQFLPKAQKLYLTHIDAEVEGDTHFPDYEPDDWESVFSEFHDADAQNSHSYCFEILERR", "test": "(§1) Tested for inhibition of dihydrofolate reductase enzyme purified from Escherichia coli at a concentration of 1x 10 e6M", "in_short": "(§2)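 Affinity-column-purified E. coli enzyme in phosphate buffer (Baccanari method). Compound preincubated 5 min with enzyme and buffer at 37 °C. NADPH added, then FH2 to start the reaction. Value is percent inhibition of reaction rate at the highest concentration tested.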"}, "[3]": {"target": "T1, Dihydrofolate reductase (Escherichia coli)", "test": "as §1", "in_short": "as §2", "remark": "listed apart in the source"}, "[4]": {"target": "T2, Dihydrofolate reductase (Rattus norvegicus) (UniProt Q920D2)", "T2 sequence (whole entry)": "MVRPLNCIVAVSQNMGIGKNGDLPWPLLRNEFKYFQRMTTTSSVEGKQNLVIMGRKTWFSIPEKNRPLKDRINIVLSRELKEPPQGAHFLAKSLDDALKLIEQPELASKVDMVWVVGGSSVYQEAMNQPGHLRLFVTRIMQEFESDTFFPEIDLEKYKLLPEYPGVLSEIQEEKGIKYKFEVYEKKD", "test": "Tested for inhibition of dihydrofolate reductase enzyme purified from rat liver at a concentration of 1x 10 e6 M", "in_short": "(§3)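 Enzyme partially purified from rat liver, assayed in phosphate buffer by the Baccanari method. Compound held 5 min with enzyme and buffer at 37 °C before NADPH, then FH2, started the reaction. Percent inhibition of reaction rate recorded at the highest concentration tested.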"}, "Dihydrofolate reductase": {"target": "T3, Dihydrofolate reductase (Rattus norvegicus, UniProt Q920D2)", "T3 sequence (Q920D2 whole entry)": "T2 sequence (whole entry)", "test": "Inhibition of dihydrofolate reductase from rat liver […]", "conditions": "read-out: I50", "in_short": "as §3"}, "[5]": {"target": "T2, Dihydrofolate reductase (Rattus norvegicus)", "test": "Tested for inhibition of dihydrofolate reductase enzyme purified from rat liver at the highest concentration tested", "in_short": "as §3"}, "[6]": {"target": "T1, Dihydrofolate reductase (Escherichia coli)", "test": "Tested for inhibition of dihydrofolate reductase enzyme purified from Escherichia coli […]", "in_short": "as §2"}}}
{"smiles": "CCOC(=O)Nc1ccnc(C(N)=O)c1", "values": [{"measurement": "pKa", "setting": "[1]", "result": 3.32}]}
{"smiles": "COc1cc(CNc2cccc(N)n2)cc(OC)c1O", "values": [{"measurement": "inhibition", "setting": "[2]", "result": 29, "unit": "%"}, {"measurement": "inhibition", "setting": "[3]", "result": 25, "unit": "%"}, {"measurement": "inhibition", "setting": "[4]", "result": 0, "unit": "%"}, {"measurement": "pKa", "setting": "[1]", "result": 6.51}]}
{"smiles": "CC(C)c1cc(Cc2cnc(N)c(Br)c2N)cc(C(C)C)c1O", "values": [{"measurement": "IC50", "setting": "Dihydrofolate reductase", "result": "~23.7", "unit": "mM"}, {"measurement": "inhibition", "setting": "[5]", "result": 0, "unit": "%"}]}
{"smiles": "COc1cc(CNc2ccnc(N)c2Br)cc(OC)c1O", "values": [{"measurement": "pKa", "setting": "[1]", "result": 7.33}]}
{"smiles": "COc1cc(Cc2c(N)ccnc2N)cc(OC)c1O", "values": [{"measurement": "IC50", "setting": "Dihydrofolate reductase", "result": 41, "unit": "mM"}, {"measurement": "inhibition", "setting": "[6]", "result": 26, "unit": "%"}]}
{"smiles": "CCc1cc(Cc2ccc(N)nc2N)cc(CC)c1O", "values": [{"measurement": "IC50", "setting": "Dihydrofolate reductase", "result": "~40", "unit": "mM"}, {"measurement": "inhibition", "setting": "[5]", "result": 26, "unit": "%"}, {"measurement": "pKa", "setting": "[1]", "result": 6.59}]}
{"smiles": "COc1cc(Cc2cnc(N)cc2N)cc(OC)c1OC", "values": [{"measurement": "inhibition", "setting": "[4]", "result": 7, "unit": "%"}, {"measurement": "pKa", "setting": "[1]", "result": 9.03}]}
{"smiles": "COc1cc(Cc2cc(Cc3cc(OC)c(O)c(OC)c3)c(N)nc2N)cc(OC)c1O", "values": [{"measurement": "IC50", "setting": "Dihydrofolate reductase", "result": 24, "unit": "mM"}, {"measurement": "inhibition", "setting": "[6]", "result": 29, "unit": "%"}, {"measurement": "pKa", "setting": "[1]", "result": 6.69}]}
{"smiles": "CCOC(=O)Nc1ccnc(NC(=O)OCC)c1", "values": [{"measurement": "pKa", "setting": "[1]", "result": 5.04}]}
{"smiles": "COc1cc(CC2C=CC(N)=NC2=O)cc(OC)c1O", "note": "(centres undefined)", "values": [{"measurement": "IC50", "setting": "Dihydrofolate reductase", "result": "~1", "unit": "mM"}, {"measurement": "inhibition", "setting": "[5]", "result": 2.4, "unit": "%"}, {"measurement": "inhibition", "setting": "[6]", "result": 0, "unit": "%"}, {"measurement": "pKa", "setting": "[1]", "result": 1.31}]}
{"smiles": "COc1cc(CC2=CC(Cc3cc(OC)c(O)c(OC)c3)C(=O)N=C2N)cc(OC)c1O", "note": "(centres undefined)", "values": [{"measurement": "IC50", "setting": "Dihydrofolate reductase", "result": 14, "unit": "mM"}, {"measurement": "pKa", "setting": "[1]", "result": 1.51}]}
{"smiles": "Nc1ccnc(N)c1Br", "values": [{"measurement": "pKa", "setting": "[1]", "result": 7.44}]}
{"smiles": "COc1cc(Cc2cnc(N)c(F)c2N)cc(OC)c1O", "values": [{"measurement": "IC50", "setting": "Dihydrofolate reductase", "result": "~35", "unit": "mM"}, {"measurement": "inhibition", "setting": "[5]", "result": 32, "unit": "%"}, {"measurement": "pKa", "setting": "[1]", "result": 7.15}]}
{"smiles": "COc1cc(Cc2cnc(N)cc2N)cc(OC)c1O", "values": [{"measurement": "IC50", "setting": "Dihydrofolate reductase", "result": "~10", "unit": "mM"}, {"measurement": "inhibition", "setting": "[5]", "result": 37, "unit": "%"}]}
{"smiles": "COc1cc(Cc2cnc(N)c(Br)c2N)cc(OC)c1O", "values": [{"measurement": "IC50", "setting": "Dihydrofolate reductase", "result": "~42", "unit": "mM"}, {"measurement": "inhibition", "setting": "[5]", "result": 21, "unit": "%"}, {"measurement": "inhibition", "setting": "[6]", "result": 11, "unit": "%"}, {"measurement": "pKa", "setting": "[1]", "result": 7.2}]}
{"smiles": "COc1cc(Cc2ccc(N)nc2N)cc(OC)c1O", "values": [{"measurement": "IC50", "setting": "Dihydrofolate reductase", "result": "~10", "unit": "mM"}, {"measurement": "inhibition", "setting": "[5]", "result": 34, "unit": "%"}, {"measurement": "inhibition", "setting": "[6]", "result": 0, "unit": "%"}, {"measurement": "pKa", "setting": "[1]", "result": 6.6}]}
{"smiles": "CC(C)c1cc(Cc2cnc(N)cc2N)cc(C(C)C)c1O", "values": [{"measurement": "IC50", "setting": "Dihydrofolate reductase", "result": "~27", "unit": "mM"}, {"measurement": "inhibition", "setting": "[5]", "result": 36, "unit": "%"}]}
{"smiles": "Nc1ccncc1", "note": "[DALFAMPRIDINE]", "values": [{"measurement": "pKa", "setting": "[1]", "result": 9.25}]}
{"smiles": "CCc1cc(Cc2cc(Cc3cc(CC)c(O)c(CC)c3)c(N)nc2N)cc(CC)c1O", "values": [{"measurement": "IC50", "setting": "Dihydrofolate reductase", "result": "~1", "unit": "mM"}, {"measurement": "inhibition", "setting": "[5]", "result": 19, "unit": "%"}, {"measurement": "pKa", "setting": "[1]", "result": 6.63}]}
{"smiles": "COc1cc(CNc2ccnc(N)c2F)cc(OC)c1O", "values": [{"measurement": "pKa", "setting": "[1]", "result": 7.26}]}
{"smiles": "Nc1cccc(N)n1", "values": [{"measurement": "pKa", "setting": "[1]", "result": 6.73}]}
{"smiles": "Nc1ncc(Br)c(N)c1Br", "values": [{"measurement": "pKa", "setting": "[1]", "result": 5.5}]}
{"smiles": "Nc1ccnc(N)c1", "values": [{"measurement": "pKa", "setting": "[1]", "result": 9.25}]}
